An excerpt weighted towards active compounds, which were near 3.4% of everything screened.
TMEM16A inh: mouse TMEM16A channel inhibition, primary screen; Q8BHY3; HEK293 TMEM16A/YFP iodide influx fluorescence, ionomycin; normalized B-score (activity score, 25-100; higher = stronger inhibition) at 10 µM; actives 1.2% (n = 310,000); AID 588511;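 active = ratio plate-corrected score three or more library SD toward inhibition, starting fluorescence score within five deviations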;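 also: score derived from kinetic fluorescence span divided by baseline fluorescence per well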
Target sequence (Q8BHY3 whole entry, looked up): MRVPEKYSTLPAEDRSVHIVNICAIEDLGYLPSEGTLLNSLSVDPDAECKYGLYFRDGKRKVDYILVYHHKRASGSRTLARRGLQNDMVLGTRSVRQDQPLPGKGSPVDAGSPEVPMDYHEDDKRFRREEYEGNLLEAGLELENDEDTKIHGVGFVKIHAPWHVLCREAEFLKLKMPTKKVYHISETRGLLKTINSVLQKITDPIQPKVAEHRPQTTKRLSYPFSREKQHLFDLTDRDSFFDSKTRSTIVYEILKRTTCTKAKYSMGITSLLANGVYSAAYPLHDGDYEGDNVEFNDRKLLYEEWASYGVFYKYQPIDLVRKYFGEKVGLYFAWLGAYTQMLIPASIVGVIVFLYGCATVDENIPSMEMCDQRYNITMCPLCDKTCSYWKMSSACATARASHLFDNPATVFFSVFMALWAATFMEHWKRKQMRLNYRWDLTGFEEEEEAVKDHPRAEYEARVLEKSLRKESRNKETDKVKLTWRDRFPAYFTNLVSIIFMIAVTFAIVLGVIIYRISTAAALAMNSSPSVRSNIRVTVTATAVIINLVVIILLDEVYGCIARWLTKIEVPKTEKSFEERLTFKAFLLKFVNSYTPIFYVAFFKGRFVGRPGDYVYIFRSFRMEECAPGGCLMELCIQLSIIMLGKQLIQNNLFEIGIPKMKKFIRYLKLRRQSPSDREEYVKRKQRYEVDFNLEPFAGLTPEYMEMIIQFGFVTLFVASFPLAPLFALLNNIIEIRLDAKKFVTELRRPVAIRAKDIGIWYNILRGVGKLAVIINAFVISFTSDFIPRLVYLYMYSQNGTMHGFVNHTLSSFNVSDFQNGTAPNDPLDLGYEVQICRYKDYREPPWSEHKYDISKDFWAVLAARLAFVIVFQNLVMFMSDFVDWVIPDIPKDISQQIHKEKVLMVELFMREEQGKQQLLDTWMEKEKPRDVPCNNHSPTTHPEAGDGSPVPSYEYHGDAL
MC4R antag cAMP: antagonists of human melanocortin 4 receptor (MC4R). inhibition, % at 6.5 µM. MC4R-expressing cells, MTII-stimulated cAMP, LANCE TR-FRET. actives 0.48% (n = 360,000);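 active = inhibition above its plate's cutoff, the mean of tested wells on that plate plus 3 SD, cut at about 29% in these data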
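Assay system: human MC4R-expressing U2OS cells; reagent: Melanotan II stimulation of cells; dosing: 6.5 µM single dose; timing: compound 30 min, challenge 1 h, detection 1 h; signal: TR-FRET cAMP assay; replicates: one well per compound, no replicates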
MIN6 prolif: inducers of beta-cell replication in MIN6 cells; MIN6 cells proliferation, ATPlite luminescence, 48 h; cells starved in 0.2% serum; 100% = growth in 10% serum; proliferation, % at 10 µM; actives 0.29% (n = 330,000);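 active = compounds whose signal lies at least 3.5 SD above the mean of all wells on their plate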
m5-HT2A agonist: agonists of mouse serotonin 5-HT2A receptor (HTR2A). P35363. CHO-K1 mHTR2A beta-arrestin complementation, luminescence; percent of 30 µM serotonin response. activation, % at 7.6 µM. actives 0.66% (n = 360,000);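 active = activation above a run cutoff, the mean activation of all tested compounds plus 3 SD, cut at about 14% in these data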
MC4R ag barr: agonists of human melanocortin 4 receptor (MC4R) beta-arrestin; P32245; actives 0.98% (n = 360,000); AID 540308; U2OS MC4R beta-arrestin complementation, luminescence; percent of melanotan II response, DMSO zero; activation, % at 8.9 µM;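 active = activation above a per-plate cutoff, the mean activation of sample wells on that plate plus 3 SD, cut at about 8% in these data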
ANO1 activ: mouse TMEM16A channel activation, primary screen | Q8BHY3 | HEK293 TMEM16A/YFP-H148Q/I152L, iodide quench fluorescence; stronger effect = lower value | B-score at 10 µM | actives 0.3% (n = 340,000) | AID 623877;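 active = fluorescence-ratio B-score plate-corrected deviation score at least 3 library SD below zero, with starting fluorescence score within 5 deviations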;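 also: channel opened by trigger with iodide after compound preincubation; score built on the fluorescence ratio of max minus min over baseline; more negative score means more quench and so TMEM16A activation or potentiation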
A number is an active result.

For CCNC(=S)NCc1ccc(Cl)cc1 the results were TMEM16A inh inactive, MC4R antag cAMP inactive, MIN6 prolif inactive, m5-HT2A agonist inactive, MC4R ag barr inactive and ANO1 activ -9.59.
For CCn1c(CNC(=O)c2ccco2)nnc1SCC(=O)Nc1ccccc1Cl the results were TMEM16A inh inactive, MC4R antag cAMP inactive, MIN6 prolif inactive, m5-HT2A agonist inactive, MC4R ag barr inactive and ANO1 activ inactive.
Screening CC(C)c1ccc(C(=O)OCC(=O)Nc2cccc(S(=O)(=O)NC3=NCCC3)c2)cc1 returned MC4R antag cAMP inactive, m5-HT2A agonist inactive and MC4R ag barr inactive.
`COC(=O)C1CCN(Cc2ccc(OCCCN3CCN(c4ccc([N+](=O)[O-])cc4)CC3)cc2)CC1` gave TMEM16A inh 25, MC4R antag cAMP inactive, MIN6 prolif inactive, m5-HT2A agonist inactive, MC4R ag barr inactive and ANO1 activ inactive.
Screening Cc1ccc(N2C(=O)N(CC(=O)Nc3cc(F)ccc3C)C(=O)C2C)cc1 (stereo unspecified) returned TMEM16A inh inactive, MC4R antag cAMP inactive, MIN6 prolif inactive, m5-HT2A agonist inactive, MC4R ag barr inactive and ANO1 activ inactive.
`O=C(NC(c1ccc(F)cc1)c1ccc2ccccc2n1)C1CCN(CCOc2ccc(F)cc2)CC1` (stereo unspecified) gave MC4R antag cAMP inactive, m5-HT2A agonist inactive and MC4R ag barr inactive.
For CC(C)c1cc(-c2cc(-c3ccc(Cl)cc3)on2)nc(NCC2CC2)n1 the results were TMEM16A inh inactive, MC4R antag cAMP inactive, MIN6 prolif inactive, m5-HT2A agonist inactive, MC4R ag barr inactive and ANO1 activ inactive.
Screening CC(=O)Cc1cc(O)c2ccccc2c1OC(=O)c1ccc(Br)cc1 returned TMEM16A inh inactive, MC4R antag cAMP inactive, MIN6 prolif inactive, m5-HT2A agonist inactive, MC4R ag barr 17 and ANO1 activ inactive.
`OCCN(CCO)c1ccc2ccccc2c1` gave TMEM16A inh inactive, MC4R antag cAMP inactive, MIN6 prolif inactive, m5-HT2A agonist inactive, MC4R ag barr inactive and ANO1 activ inactive.
Screening COc1ccc(/C=N/NC(=O)c2ccc[nH]2)cc1 returned TMEM16A inh inactive, MC4R antag cAMP inactive, MIN6 prolif inactive, m5-HT2A agonist inactive, MC4R ag barr inactive and ANO1 activ inactive.
Fc1ccc(NC(=S)Nc2ccc(F)c(Cl)c2)cc1Cl was read as TMEM16A inh 100, MC4R antag cAMP inactive, MIN6 prolif inactive, m5-HT2A agonist inactive, MC4R ag barr inactive and ANO1 activ -10.
O=C(O)Cn1cc2c(n1)CCCCC2 was read as TMEM16A inh inactive, MC4R antag cAMP inactive, MIN6 prolif inactive, m5-HT2A agonist inactive, MC4R ag barr inactive and ANO1 activ inactive.
For CCCCCCCCOC(=O)CCc1c(C)[nH]c(=S)[nH]c1=O the results were TMEM16A inh inactive, MC4R antag cAMP inactive, MIN6 prolif inactive, m5-HT2A agonist inactive, MC4R ag barr 9.0 and ANO1 activ inactive.
Screening Cc1noc(C)c1COc1ccc(C(=O)OCc2nnc(-c3ccc(Cl)cc3)o2)cc1 returned TMEM16A inh inactive, MC4R antag cAMP inactive, MIN6 prolif inactive, m5-HT2A agonist inactive, MC4R ag barr inactive and ANO1 activ -5.
Screening COC(=O)c1cc(C(=O)Nc2cc(C)ccn2)cc([N+](=O)[O-])c1 returned TMEM16A inh inactive, MC4R antag cAMP inactive, MIN6 prolif inactive, m5-HT2A agonist 15, MC4R ag barr inactive and ANO1 activ inactive.
`COc1cc([N+](=O)[O-])ccc1NC(=O)NNC(=O)c1sccc1C` gave TMEM16A inh inactive, MC4R antag cAMP inactive, MIN6 prolif inactive, m5-HT2A agonist inactive, MC4R ag barr inactive and ANO1 activ inactive.
`CC1(c2ccc(OC(F)F)cc2)NC(=O)N(CC(=O)Nc2ccc(F)cc2)C1=O` (stereo unspecified) gave TMEM16A inh inactive, MC4R antag cAMP inactive, MIN6 prolif inactive, m5-HT2A agonist inactive, MC4R ag barr inactive and ANO1 activ inactive.
`CC(=O)Nc1sc(C)c(C)c1C(=O)OCC(=O)N(CC(C)C)c1c(N)n(Cc2ccccc2)c(=O)[nH]c1=O` gave TMEM16A inh inactive, MC4R antag cAMP inactive, MIN6 prolif inactive, m5-HT2A agonist inactive, MC4R ag barr inactive and ANO1 activ -6.6.

Source: PubChem BioAssay (several laboratories)
